Measured values taken from ChEMBL document CHEMBL4411341, “Photoactivatable Prodrug of Doxazolidine Targeting Exosomes” (J Med Chem, 2019).
Non-standard residues stand in square brackets, D forms with d. Residues, ends and D or L forms follow the SMILES beside them. *: point of attachment. X1 = COc1cc(C(C)OC(=O)N2CO[C@@H]3[C@H](C)O[C@@H](O[C@H]4C[C@](O)(C(=O)CO)Cc5c(O)c6c(c(O)c54)C(=O)c4c(OC)cccc4C6=O)C[C@@H]32)c([N+](=O)[O-])cc1OCC(=O)NCCOCCOCCOCCn1nnc2c1-c1ccccc1CN(C(=O)CCNC(=O)CCN1C(=O)CC(*)C1=O)c1ccccc1-2; X2 = COc1cc(C(C)OC(=O)N[C@H]2C[C@H](O[C@H]3C[C@](O)(C(=O)CO)Cc4c(O)c5c(c(O)c43)C(=O)c3c(OC)cccc3C5=O)O[C@@H](C)[C@H]2O)c([N+](=O)[O-])cc1OCC(=O)NCCOCCOCCOCCn1nnc2c1-c1ccccc1CN(C(=O)CCNC(=O)CCN1C(=O)CC(*)C1=O)c1ccccc1-2; Mpa = O=C(O)CCS

Columns and labels:
[1] = Binding affinity to exosomes in human MDA-MB-231 cells assessed as co-localization of compound with exosomes at 1 uM after 1 to 6 hrs using Cy5-labeled peptides by Hoechst-staining based assay; format: ADME, subcellular, Exosome; settings: mda-mb-231, 1 µM
In short: (§1)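 Cy5-labeled L- or D-MARCKS-ED peptide (1 µM) was co-incubated with fluorescent dye-labeled exosomes on MDA-MB-231 cells for 6 h. Peptide and exosome signals were then examined by confocal microscopy, including higher-magnification 3D images, to assess co-localization relative to the nucleus.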

[2] = Binding affinity to exosomes in human MDA-MB-231 cells assessed as co-localization of compound with exosomes out side nucleus area at 1 uM after 1 to 6 hrs using Cy5-labeled peptides by Hoechst-staining based assay; format: ADME, subcellular, Exosome; settings: mda-mb-231, 1 µM; in short: as §1
[3] = Binding affinity to exosomes in human MDA-MB-231 cells assessed as co-localization of compound with exosomes on plasma membrane at 1 uM after 1 hr using Cy5-labeled peptides by Hoechst-staining based assay; format: ADME, Exosome; settings: mda-mb-231, 1 h
MDA-MB-231 [4] = experiment: Growth inhibition of human MDA-MB-231 cells irradiated with UV light for 15 mins followed by 15 mins incubation and measured after 5 days by crystal violet-staining based assay; format: functional, cell-based; settings: MDA-MB-231, light or radiation study
In short: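 MDA-MB-231 cells exposed to prodrug at various concentrations for 6 h in medium with 10% FBS, washed twice with PBS, then irradiated 15 min with UV black lamp (320-400 nm, max 350 nm, ~0.8 mW/cm2 at 12 cm). Held 15 min at room temperature, washed, refed, and grown until untreated cells reached 80% confluency or 5 days. Crystal violet read-out; IC50 from growth inhibition curves.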

MDA-MB-231 [5] = experiment: Growth inhibition of human MDA-MB-231 cells measured after 5 days in absence of irradiation by crystal violet-staining based assay; format: cell-based; settings: MDA-MB-231, 120 h
In short: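 MDA-MB-231 cells given prodrug at various concentrations for 6 h in medium with 10% FBS, washed twice with PBS. Plate wrapped in aluminum foil to exclude ambient UV, no irradiation. Cells then washed, refed, and grown until untreated cells reached 80% confluency or 5 days. Cell density read by crystal violet staining; IC50 from growth inhibition curves.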

MDA-MB-231 [6] = experiment: Ratio of IC50 for human MDA-MB-231 cells in absence of irradiation to IC50 for human MDA-MB-231 cells in presence of irradiation
[7] = Drug uptake in human MDA-MB-231 cells at 1 uM after 6 hrs by flow cytometry; format: ADME, cell-based; settings: mda-mb-231, 6 h
In short: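 MDA-MB-231 cells incubated 6 h with 1 µM compound. Uptake read by flow cytometry, with fluorescence intensity normalized to untreated cells. Three biologically independent experiments; standard deviation of mean fluorescence intensity.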

[8] = Induction of exosomes-mediated drug uptake in human […] cells at 1 uM after 6 hrs in presence of cellmask orange-labeled exosomes by Cy5 channel-based assay; settings: mda-mb-231, 6 h; in short: as §1
[9] = Induction of exosomes-mediated drug uptake in human […] cells at 1 uM after 6 hrs in presence of cellmask orange-labeled exosomes by tritc channel based assay; settings: mda-mb-231, 6 h; in short: as §1
[10] = Drug uptake in human HMEC cells at 1 uM after 1 to 6 hrs using Cy5-labeled peptides by confocal microscopy
[11] = Drug uptake in human MDA-MB-231 cells at 1 uM after 1 to 6 hrs using Cy5-labeled peptides by confocal microscopy; settings: mda-mb-231, 1 µM
MDA-MB-231 [12] = experiment: Cytotoxicity against human MDA-MB-231 cells at 10 uM after 6 hrs by NucBlue live cell stain-based confocal microscopy; settings: mda-mb-231, 6 h
[13] = Drug uptake in human MDA-MB-231 cells at 5 uM after 3 hrs by NucBlue live cell stain-based confocal microscopy; format: ADME; settings: mda-mb-231, 3 h
In short: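 MDA-MB-231 cells exposed to 5 µM conjugate for 3 h, then imaged by confocal microscopy at 40x using anthracycline fluorescence; untreated cells imaged as reference.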

Drug uptake [10] | Drug uptake [11] | Molecule | IC50 (MDA-MB-231 [4]) [nM] | IC50 (MDA-MB-231 [5]) [nM] | Ratio IC50 (MDA-MB-231 [6]) | Drug uptake [7] | also measured
Active | Active | CC(C)C[C@@H](NC(=O)[C@@H](CCCCN)NC(=O)[C@@H](Cc1ccccc1)NC(=O)[C@@H](CO)NC(=O)[C@@H](CCCCN)NC(=O)[C@@H](CCCCN)NC(=O)[C@@H](Cc1ccccc1)NC(=O)[C@@H](CO)NC(=O)[C@@H](Cc1ccccc1)NC(=O)[C@@H](CCCNC(=N)N)NC(=O)[C@@H](CCCCN)NC(=O)[C@@H](CCCCN)NC(=O)[C@@H](CCCCN)NC(=O)[C@@H](CCCCN)NC(=O)[C@H](N)CCCCN)C(=O)N[C@H](CO)C(=O)NCC(=O)N[C@H](Cc1ccccc1)C(=O)N[C@H](CO)C(=O)N[C@H](Cc1ccccc1)C(=O)N[C@H](CCCCN)C(=O)N[C@H](CCCCN)C(=O)N[C@H](CC(N)=O)C(=O)N[C@H](CCCCN)C(=O)N[C@H](CCCCN)C(N)=O |  |  |  |  | Drug uptake [8]: Active; Activity [1]: Active; Drug uptake [9]: Active; Activity [2]: Active; Activity [3]: Active
Active | Active | H-KKKGKKNSSKKFFFFSKFKLSRKKK-NH2 |  |  |  |  | 

The next lines start with the molecule.

Molecule | Drug uptake [10] | Drug uptake [11] | IC50 (MDA-MB-231 [4]) [nM] | IC50 (MDA-MB-231 [5]) [nM] | Ratio IC50 (MDA-MB-231 [6]) | Drug uptake [7] | also measured
CC(C)C[C@H](NC(=O)[C@H](CCCCN)NC(=O)[C@H](Cc1ccccc1)NC(=O)[C@H](CO)NC(=O)[C@H](CCCCN)NC(=O)[C@H](CCCCN)NC(=O)[C@H](Cc1ccccc1)NC(=O)[C@H](CO)NC(=O)[C@H](Cc1ccccc1)NC(=O)[C@H](CCCNC(=N)N)NC(=O)[C@H](CCCCN)NC(=O)[C@H](CCCCN)NC(=O)[C@H](CCCCN)NC(=O)[C@H](CCCCN)NC(=O)[C@@H](N)CCCCN)C(=O)N[C@@H](CO)C(=O)NCC(=O)N[C@@H](Cc1ccccc1)C(=O)N[C@@H](CO)C(=O)N[C@@H](Cc1ccccc1)C(=O)N[C@@H](CCCCN)C(=O)N[C@@H](CCCCN)C(=O)N[C@@H](CC(N)=O)C(=O)N[C@@H](CCCCN)C(=O)N[C@@H](CCCCN)C(N)=O |  |  |  |  |  |  | Activity [1]: Active; Activity [2]: Active; Activity [3]: Active
COc1cc(C(C)OC(=O)N[C@H]2C[C@H](O[C@H]3C[C@](O)(C(=O)CO)Cc4c(O)c5c(c(O)c43)C(=O)c3c(OC)cccc3C5=O)O[C@@H](C)[C@H]2O)c([N+](=O)[O-])cc1OCC(=O)NCCOCCOCCOCCn1nnc2c1-c1ccccc1CN(C(=O)CCNC(=O)CCN1C(=O)CC(SCCC(=O)N[C@@H](CCCCN)C(=O)N[C@@H](CCCCN)C(=O)N[C@@H](CCCCN)C(=O)N[C@@H](CCCCN)C(=O)N[C@@H](CCCCN)C(=O)N[C@@H](CCCNC(=N)N)C(=O)N[C@@H](Cc3ccccc3)C(=O)N[C@@H](CO)C(=O)N[C@@H](Cc3ccccc3)C(=O)N[C@@H](CCCCN)C(=O)N[C@@H](CCCCN)C(=O)N[C@@H](CO)C(=O)N[C@@H](Cc3ccccc3)C(=O)N[C@@H](CCCCN)C(=O)N[C@@H](CC(C)C)C(=O)N[C@@H](CO)C(=O)NCC(=O)N[C@@H](Cc3ccccc3)C(=O)N[C@@H](CO)C(=O)N[C@@H](Cc3ccccc3)C(=O)N[C@@H](CCCCN)C(=O)N[C@@H](CCCCN)C(=O)N[C@@H](CC(N)=O)C(=O)N[C@@H](CCCCN)C(=O)N[C@@H](CCCCN)C(N)=O)C1=O)c1ccccc1-2 (stereo partly specified) ([Mpa](X2)KKKKKRFSFKKSFKLSGFSFKKNKK-NH2) |  |  | 1200 | 6500 | 5.4 | Active | 
CC[C@H](C)[C@H](NC(=O)[C@H](CCCCN)NC(=O)[C@H](CC(=O)O)NC(=O)[C@H](Cc1ccc(O)cc1)NC(=O)[C@H](CC(=O)O)NC(=O)CNC(=O)CNC(=O)CCSC1CC(=O)N(CCC(=O)NCCC(=O)N2Cc3ccccc3-c3c(nnn3CCOCCOCCOCCNC(=O)COc3cc([N+](=O)[O-])c(C(C)OC(=O)N4CO[C@@H]5[C@H](C)O[C@@H](O[C@H]6C[C@](O)(C(=O)CO)Cc7c(O)c8c(c(O)c76)C(=O)c6c(OC)cccc6C8=O)C[C@@H]54)cc3OC)-c3ccccc32)C1=O)C(=O)NCC(=O)N[C@@H](CCCCN)C(=O)N[C@@H](CC(N)=O)C(=O)N[C@@H](CC(=O)O)C(=O)N[C@@H](C)C(N)=O (stereo partly specified) ([Mpa](X1)GGDYDKIGKNDA-NH2) |  |  | 1300 | 11000 | 8.5 | Not Active | 
H-DDDDDRASADDSADLSGASADDDDD-OH | Not Active | Not Active |  |  |  |  | 
COc1cc(C(C)OC(=O)N2CO[C@@H]3[C@H](C)O[C@@H](O[C@H]4C[C@](O)(C(=O)CO)Cc5c(O)c6c(c(O)c54)C(=O)c4c(OC)cccc4C6=O)C[C@@H]32)c([N+](=O)[O-])cc1OCC(=O)NCCOCCOCCOCCn1nnc2c1-c1ccccc1CN(C(=O)CCNC(=O)CCN1C(=O)CC(SCCC(=O)N[C@@H](CCCCN)C(=O)N[C@@H](CCCCN)C(=O)N[C@@H](CCCCN)C(=O)N[C@@H](CCCCN)C(=O)N[C@@H](CCCCN)C(=O)N[C@@H](CCCNC(=N)N)C(=O)N[C@@H](Cc3ccccc3)C(=O)N[C@@H](CO)C(=O)N[C@@H](Cc3ccccc3)C(=O)N[C@@H](CCCCN)C(=O)N[C@@H](CCCCN)C(=O)N[C@@H](CO)C(=O)N[C@@H](Cc3ccccc3)C(=O)N[C@@H](CCCCN)C(=O)N[C@@H](CC(C)C)C(=O)N[C@@H](CO)C(=O)NCC(=O)N[C@@H](Cc3ccccc3)C(=O)N[C@@H](CO)C(=O)N[C@@H](Cc3ccccc3)C(=O)N[C@@H](CCCCN)C(=O)N[C@@H](CCCCN)C(=O)N[C@@H](CC(N)=O)C(=O)N[C@@H](CCCCN)C(=O)N[C@@H](CCCCN)C(N)=O)C1=O)c1ccccc1-2 (stereo partly specified) |  |  | 15 | 2500 | 170 | Active | Activity (MDA-MB-231 [12]): Toxic; Drug uptake [13]: Active
H-GGDYDKIGKNDA-OH | Not Active | Not Active |  |  |  |  | 
COc1cc(C(C)OC(=O)N2CO[C@@H]3[C@H](C)O[C@@H](O[C@H]4C[C@](O)(C(=O)CO)Cc5c(O)c6c(c(O)c54)C(=O)c4c(OC)cccc4C6=O)C[C@@H]32)c([N+](=O)[O-])cc1OCC(=O)NCCOCCOCCOCCn1nnc2c1-c1ccccc1CN(C(=O)CCNC(=O)CCN1C(=O)CC(SCCC(=O)N[C@H](CCCCN)C(=O)N[C@H](CCCCN)C(=O)N[C@H](CCCCN)C(=O)N[C@H](CCCCN)C(=O)N[C@H](CCCCN)C(=O)N[C@H](CCCNC(=N)N)C(=O)N[C@H](Cc3ccccc3)C(=O)N[C@H](CO)C(=O)N[C@H](Cc3ccccc3)C(=O)N[C@H](CCCCN)C(=O)N[C@H](CCCCN)C(=O)N[C@H](CO)C(=O)N[C@H](Cc3ccccc3)C(=O)N[C@H](CCCCN)C(=O)N[C@H](CC(C)C)C(=O)N[C@H](CO)C(=O)NCC(=O)N[C@H](Cc3ccccc3)C(=O)N[C@H](CO)C(=O)N[C@H](Cc3ccccc3)C(=O)N[C@H](CCCCN)C(=O)N[C@H](CCCCN)C(=O)N[C@H](CC(N)=O)C(=O)N[C@H](CCCCN)C(=O)N[C@H](CCCCN)C(N)=O)C1=O)c1ccccc1-2 (stereo partly specified) |  |  | 42 | 2000 | 130 | Active | Activity (MDA-MB-231 [12]): Toxic; Drug uptake [13]: Active
